In ChEMBL document CHEMBL1158040, “Biological activities and 3D QSAR studies of a series of Delisea pulchra (cf. fimbriata) derived natural products” (J Nat Prod, 2006):
≈ marks a conversion by molar mass, not a printed value. Calls of active or inactive are those of the source. The calls are words filed in the database; no cut-off is given here.

Test system: Lu1
Assay: Cytotoxicity against human Lu1 cells
Type: functional
Settings: read-out: ED50 (the source's name)

Compound | EC50
CCC[C@@H](O)C1=C(Br)/C(=C\Br)OC1=O [HYDROXYFIMBROLIDE] | 0.6 µg/mL (≈ 1.84 µM)
CCC[C@@H](OC(C)=O)C1=C(Br)[C@](OC)(C(Br)Br)OC1=O | > 20 µg/mL

Test system: Escherichia coli
Assay: Antimicrobial activity against Escherichia coli at 10 ug
Type: functional, organism-based
Settings: not given
Method in brief: (§1)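 Direct bioautography: each compound is spotted onto TLC plates and the solvent evaporated. The test organism is then grown directly on the plate. Growth inhibition is scored at the spot as active (+) or very active (++). Where a number is given, it is the radius in mm of the inhibition zone around the spot.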

Compound | Activity
CCC[C@@H](O)C1=C(Br)/C(=C\Br)OC1=O [HYDROXYFIMBROLIDE] | Active
CCC[C@@H](OC(C)=O)C1=C(Br)[C@](OC)(C(Br)Br)OC1=O | inactive

Test system: KB
Assay: Cytotoxicity against vinblastine-sensitive human KB cells
Type: functional
Settings: read-out: ED50 (the source's name)

Compound | EC50
CCC[C@@H](O)C1=C(Br)/C(=C\Br)OC1=O [HYDROXYFIMBROLIDE] | 0.2 µg/mL (≈ 0.614 µM)
CCC[C@@H](OC(C)=O)C1=C(Br)[C@](OC)(C(Br)Br)OC1=O | 5.3 µg/mL (≈ 11.1 µM)

Test system: Bacillus subtilis
Assay: Antimicrobial activity against Bacillus subtilis at 10 ug
Type: functional, organism-based
Settings: not given
Method in brief: as §1

Compound | Activity
CCC[C@@H](O)C1=C(Br)/C(=C\Br)OC1=O [HYDROXYFIMBROLIDE] | Active
CCC[C@@H](OC(C)=O)C1=C(Br)[C@](OC)(C(Br)Br)OC1=O | inactive

Test system: LNCaP
Assay: Cytotoxicity against human LNCAP cells
Type: functional
Settings: read-out: ED50 (the source's name)

Compound | EC50
CCC[C@@H](O)C1=C(Br)/C(=C\Br)OC1=O [HYDROXYFIMBROLIDE] | < 0.1 µg/mL
CCC[C@@H](OC(C)=O)C1=C(Br)[C@](OC)(C(Br)Br)OC1=O | 4.5 µg/mL (≈ 9.4 µM)

Test system: Micrococcus luteus
Assay: Antimicrobial activity against Micrococcus luteus at 10 ug
Type: functional, organism-based
Settings: not given
Method in brief: as §1

Compound | Activity
CCC[C@@H](O)C1=C(Br)/C(=C\Br)OC1=O [HYDROXYFIMBROLIDE] | Active
CCC[C@@H](OC(C)=O)C1=C(Br)[C@](OC)(C(Br)Br)OC1=O | inactive

Test system: Bacillus subtilis
Assay: Antimicrobial activity against Bacillus subtilis at 1 ug
Type: functional, organism-based
Settings: not given
Method in brief: as §1

Compound | Activity
CCC[C@@H](O)C1=C(Br)/C(=C\Br)OC1=O [HYDROXYFIMBROLIDE] | Active
CCC[C@@H](OC(C)=O)C1=C(Br)[C@](OC)(C(Br)Br)OC1=O | inactive

Test system: Bacillus subtilis
Assay: Antimicrobial activity against Bacillus subtilis at 5 ug
Type: functional, organism-based
Settings: not given
Method in brief: as §1

Compound | Activity
CCC[C@@H](O)C1=C(Br)/C(=C\Br)OC1=O [HYDROXYFIMBROLIDE] | Active
CCC[C@@H](OC(C)=O)C1=C(Br)[C@](OC)(C(Br)Br)OC1=O | inactive

Test system: Micrococcus luteus
Assay: Antimicrobial activity against Micrococcus luteus at 0.1 ug
Type: functional, organism-based
Settings: not given
Method in brief: as §1

Compound | Activity
CCC[C@@H](O)C1=C(Br)/C(=C\Br)OC1=O [HYDROXYFIMBROLIDE] | inactive
CCC[C@@H](OC(C)=O)C1=C(Br)[C@](OC)(C(Br)Br)OC1=O | inactive

Test system: Penicillium oxalicum
Assay: Antimicrobial activity against Penicillium oxalicum at 0.1 ug
Type: functional
Settings: not given
Method in brief: as §1

Compound | Activity
CCC[C@@H](OC(C)=O)C1=C(Br)[C@](OC)(C(Br)Br)OC1=O | inactive

Same assay, conditions: read-out: IZ

Compound | zone of inhibition at 0.1 µg/disc
CCC[C@@H](O)C1=C(Br)/C(=C\Br)OC1=O [HYDROXYFIMBROLIDE] | 6 mm

Molecular target: Human immunodeficiency virus type 1 reverse transcriptase (Human immunodeficiency virus 1) (UniProt Q72547)
Assay: Inhibition of HIV1 RT at 200 uM
Settings: not given
Method in brief: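 HIV-1 reverse transcriptase inhibition was measured in an ELISA-based system.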

Compound | Activity
CCC[C@@H](O)C1=C(Br)/C(=C\Br)OC1=O [HYDROXYFIMBROLIDE] | inactive
CCC[C@@H](OC(C)=O)C1=C(Br)[C@](OC)(C(Br)Br)OC1=O | inactive

Test system: Escherichia coli
Assay: Antimicrobial activity against Escherichia coli at 1 ug
Type: functional, organism-based
Settings: not given
Method in brief: as §1

Compound | Activity
CCC[C@@H](O)C1=C(Br)/C(=C\Br)OC1=O [HYDROXYFIMBROLIDE] | Active
CCC[C@@H](OC(C)=O)C1=C(Br)[C@](OC)(C(Br)Br)OC1=O | inactive

Test system: Penicillium oxalicum
Assay: Antimicrobial activity against Penicillium oxalicum at 1 ug
Type: functional
Settings: read-out: IZ
Method in brief: as §1

Compound | zone of inhibition at 1 µg/disc
CCC[C@@H](O)C1=C(Br)/C(=C\Br)OC1=O [HYDROXYFIMBROLIDE] | 21 mm
CCC[C@@H](OC(C)=O)C1=C(Br)[C@](OC)(C(Br)Br)OC1=O | 4 mm

Test system: Penicillium oxalicum
Assay: Antimicrobial activity against Penicillium oxalicum at 5 ug
Type: functional
Settings: read-out: IZ
Method in brief: as §1

Compound | zone of inhibition at 5 µg/disc
CCC[C@@H](O)C1=C(Br)/C(=C\Br)OC1=O [HYDROXYFIMBROLIDE] | 31 mm
CCC[C@@H](OC(C)=O)C1=C(Br)[C@](OC)(C(Br)Br)OC1=O | 8 mm

Test system: Plasmodium falciparum
Assay: Antimalarial activity against chloroquine-sensitive Plasmodium falciparum D6 at 10 ug/ml
Type: functional
Settings: not given

Compound | Activity
CCC[C@@H](O)C1=C(Br)/C(=C\Br)OC1=O [HYDROXYFIMBROLIDE] | >50%

Test system: Escherichia coli
Assay: Antimicrobial activity against Escherichia coli at 0.1 ug
Type: functional, organism-based
Settings: not given
Method in brief: as §1

Compound | Activity
CCC[C@@H](OC(C)=O)C1=C(Br)[C@](OC)(C(Br)Br)OC1=O | inactive

Test system: ZR-75-1
Assay: Cytotoxicity against human ZR-75-1 cells
Type: functional
Settings: read-out: ED50 (the source's name)

Compound | EC50
CCC[C@@H](O)C1=C(Br)/C(=C\Br)OC1=O [HYDROXYFIMBROLIDE] | 0.3 µg/mL (≈ 0.92 µM)
CCC[C@@H](OC(C)=O)C1=C(Br)[C@](OC)(C(Br)Br)OC1=O | 3.8 µg/mL (≈ 7.93 µM)

Test system: KB
Assay: Cytotoxicity against human KB cells
Type: functional
Settings: read-out: ED50 (the source's name)

Compound | EC50
CCC[C@@H](O)C1=C(Br)/C(=C\Br)OC1=O [HYDROXYFIMBROLIDE] | 0.5 µg/mL (≈ 1.53 µM)
CCC[C@@H](OC(C)=O)C1=C(Br)[C@](OC)(C(Br)Br)OC1=O | 6.1 µg/mL (≈ 12.7 µM)

Test system: Plasmodium falciparum
Assay: Antimalarial activity against chloroquine-sensitive Plasmodium falciparum D6
Type: functional, organism-based
Settings: not given
Method in brief: (§2)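 In vitro growth inhibition of Plasmodium falciparum clones D6 (chloroquine-sensitive) and W2 (chloroquine-resistant); IC50 reported in μg/mL.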

Compound | IC50
CCC[C@@H](OC(C)=O)C1=C(Br)[C@](OC)(C(Br)Br)OC1=O | 3.8 µg/mL (≈ 7.93 µM)

Test system: Escherichia coli
Assay: Antimicrobial activity against Escherichia coli at 5 ug
Type: functional, organism-based
Settings: not given
Method in brief: as §1

Compound | Activity
CCC[C@@H](O)C1=C(Br)/C(=C\Br)OC1=O [HYDROXYFIMBROLIDE] | Active
CCC[C@@H](OC(C)=O)C1=C(Br)[C@](OC)(C(Br)Br)OC1=O | inactive

Test system: KB
Assay: Cytotoxicity against vinblastine-resistant human KB cells
Type: functional
Settings: read-out: ED50 (the source's name)
Method in brief: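 The vinblastine-resistant KB-V1 line was tested both with and without added vinblastine in the cultured tumour-cell cytotoxicity panel. Results are reported as ED50.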

Compound | EC50
CCC[C@@H](O)C1=C(Br)/C(=C\Br)OC1=O [HYDROXYFIMBROLIDE] | 1.1 µg/mL (≈ 3.37 µM)
CCC[C@@H](OC(C)=O)C1=C(Br)[C@](OC)(C(Br)Br)OC1=O | 6.1 µg/mL (≈ 12.7 µM)

Test system: Penicillium oxalicum
Assay: Antimicrobial activity against Penicillium oxalicum at 10 ug
Type: functional
Settings: read-out: IZ
Method in brief: as §1

Compound | zone of inhibition at 10 µg/disc
CCC[C@@H](O)C1=C(Br)/C(=C\Br)OC1=O [HYDROXYFIMBROLIDE] | 28 mm
CCC[C@@H](OC(C)=O)C1=C(Br)[C@](OC)(C(Br)Br)OC1=O | 9 mm

Test system: Micrococcus luteus
Assay: Antimicrobial activity against Micrococcus luteus at 5 ug
Type: functional, organism-based
Settings: not given
Method in brief: as §1

Compound | Activity
CCC[C@@H](O)C1=C(Br)/C(=C\Br)OC1=O [HYDROXYFIMBROLIDE] | Active
CCC[C@@H](OC(C)=O)C1=C(Br)[C@](OC)(C(Br)Br)OC1=O | inactive

Test system: Plasmodium falciparum
Assay: Antimalarial activity against chloroquine-resistant Plasmodium falciparum W2
Type: functional, organism-based
Settings: not given
Method in brief: as §2

Compound | IC50
CCC[C@@H](OC(C)=O)C1=C(Br)[C@](OC)(C(Br)Br)OC1=O | > 10 µg/mL

Test system: Penicillium oxalicum
Assay: Antimicrobial activity against Penicillium oxalicum at 0.01 ug
Type: functional
Settings: not given
Method in brief: as §1

Compound | Activity
CCC[C@@H](O)C1=C(Br)/C(=C\Br)OC1=O [HYDROXYFIMBROLIDE] | inactive

Test system: not listed separately
Assay: Inhibition of TK assessed as residual activity at 200 ug/ml
Settings: not given
Method in brief: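 The enzyme was tyrosine kinase p56lck, with test compounds at 200 μg/mL. The read-out is the remaining enzyme activity.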

Compound | Activity
CCC[C@@H](OC(C)=O)C1=C(Br)[C@](OC)(C(Br)Br)OC1=O | 87.5%

Test system: Bacillus subtilis
Assay: Antimicrobial activity against Bacillus subtilis at 0.1 ug
Type: functional, organism-based
Settings: not given
Method in brief: as §1

Compound | Activity
CCC[C@@H](O)C1=C(Br)/C(=C\Br)OC1=O [HYDROXYFIMBROLIDE] | Active
CCC[C@@H](OC(C)=O)C1=C(Br)[C@](OC)(C(Br)Br)OC1=O | inactive

Test system: not listed separately
Assay: Selectivity index, ratio of IC50 for human KB cells to IC50 for Plasmodium falciparum D6
Type: toxicity, cell-based
Settings: KB cells versus Plasmodium falciparum D6, read-out: Ratio IC50
Method in brief: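 Plasmodium falciparum clones were assayed in vitro: D6 (chloroquine-sensitive) and W2 (chloroquine-resistant). IC50 is in μg/mL. The selectivity index is the ratio of the antimalarial to the cytotoxic activity.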

Compound | selectivity ratio
CCC[C@@H](OC(C)=O)C1=C(Br)[C@](OC)(C(Br)Br)OC1=O | 2

Test system: Micrococcus luteus
Assay: Antimicrobial activity against Micrococcus luteus at 1 ug
Type: functional, organism-based
Settings: not given
Method in brief: as §1

Compound | Activity
CCC[C@@H](O)C1=C(Br)/C(=C\Br)OC1=O [HYDROXYFIMBROLIDE] | Active
CCC[C@@H](OC(C)=O)C1=C(Br)[C@](OC)(C(Br)Br)OC1=O | inactive
